Here are results for eight molecules from ChEMBL document CHEMBL1131089, “Physical parameters and biological stability of yttrium(III) diethylenetriaminepentaacetic acid derivative conjugates” (J Med Chem, 1998).

Data set [1] is described as follows: Fraction of 88Y (%) released from chelate after incubation in serum for 15 hours. Type of data set: ADME. The method, boiled down:
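p-Nitrobenzyl DTPA derivatives converted to p-isothiocyanato form, conjugated to antibody B72.3, labeled with 88Y. Conjugates incubated in serum 15 h; released 88Y assessed by size-exclusion HPLC (TSK 3000SW, MES/Cl− buffer 0.02 M MES, 0.15 M NaCl, pH 6.5). 88Y-albumin eluted at 7.7 min, assigned against molecular weight standard. Injectate aliquots counted for HPLC recovery.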

The nature of data set [2]: Yttrium(III) stability constant of the compound. Format: physicochemical. The gist of the method: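 Spectrophotometric competition at 25 °C, μ = 0.1 M. Y(III) (3.950 × 10⁻⁶ M) with Arsenazo III (2.00 × 10⁻⁵ M) at pH 3.90, titrated with ligand aliquots. Absorbance drop at 652 nm after each equilibration gave conditional constants, converted to log K. Y–AAIII ML and ML₂ constants and extinction coefficients first obtained by titrating dye with YCl₃.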

For another data set, the species on record is Mus musculus. The data set can be described thus: Percent injected dose per gram at 168 hour for mice injected with 88Y-Ligand-B 72.3. Type of data set: functional, organism-based.

Regarding `CC(CN(CC(=O)O)CC(=O)O)N(CC(=O)O)CC(Cc1ccc([N+](=O)[O-])cc1)N(CC(=O)O)CC(=O)O` (centres undefined), the 88Y-serum in data set [1] was found to be 4.84%. Also, in data set [2], the “Log K” value stood at 22.5. Moreover, the ID/g femur in the data set filed under Mus musculus amounted to 3%.
Take `O=C(O)CN(CC(=O)O)[C@H](Cc1ccc([N+](=O)[O-])cc1)CN(CC(=O)O)[C@@H]1CCCC[C@H]1N(CC(=O)O)CC(=O)O`: the 88Y-serum in data set [1] was determined as 3.79%. In addition, the “Log K” value in data set [2] amounted to 24.7. This molecule also came in with an ID/g femur in the data set filed under Mus musculus of 3.6%.
For `CC(CN(CC(=O)O)CC(Cc1ccc([N+](=O)[O-])cc1)N(CC(=O)O)CC(=O)O)N(CC(=O)O)CC(=O)O` (centres undefined) the same measures were 6.27%, 22.5 and 2.5%.
Turning to `O=C(O)CN(CCN(CC(=O)O)CC(Cc1ccc([N+](=O)[O-])cc1)N(CC(=O)O)CC(=O)O)CC(=O)O` (centres undefined), the “Log K” value in data set [2] came out at 21.5. In addition, the ID/g femur in the data set filed under Mus musculus was 4.3%.
Turning to `O=C(O)CN(CCN(CC(=O)O)C(Cc1ccc([N+](=O)[O-])cc1)CN(CC(=O)O)CC(=O)O)CC(=O)O` (centres undefined), in data set [1], the 88Y-serum stood at 7%. In data set [2], the “Log K” value was 21.7. This molecule also yielded an ID/g femur in the data set filed under Mus musculus of 5.2%.
With `O=C(O)CN(CCN(CC(=O)O)[C@@H]1CCCC[C@H]1N(CC(=O)O)CC(=O)O)CC(=O)O`, the “Log K” value in data set [2] was 24.2.
On the same count and under the same terms, under `O=C(O)CN(CCN(CC(=O)O)CC(=O)O)CCN(CC(=O)O)CC(=O)O` [PENTETIC ACID] stands 22.4.
On to `O=C(O)CN(CC(=O)O)[C@@H](Cc1ccc([N+](=O)[O-])cc1)CN(CC(=O)O)[C@@H]1CCCC[C@H]1N(CC(=O)O)CC(=O)O`, for which the 88Y-serum in data set [1] is recorded as 18.5%. Also, the “Log K” value in data set [2] was found to be 24.4. In addition, in the data set listed under Mus musculus, the ID/g femur was 6.1%.
